Assay outcomes (PubChem)
Many of the other results were omitted from the sample, so hits are more common in it than they were.
BasE inh – blocks the Acinetobacter baumannii siderophore enzyme BasE; purified BasE, fluorescence polarization binding displacement; inhibition, % (no concentration beside the values); hit rate 0.1% among 84,000; AID 485350; in the data active = inhibition above about 25%, passing the limit was not always enough
LANA-nucl inh – inhibitors of KSHV LANA binding to nucleosomes; FITC-LANA1-23 / chicken nucleosome fluorescence polarization; active compounds read low; z-score (concentration not given with the values); hit rate 0.3% among 51,000; AID 720717;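 active = both repeat wells score below -2 in polarization z-score versus plate sample wells, excluding overly bright wells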
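System – purified chicken nucleosomes with FITC-labelled LANA N-terminal peptide (1-23) · Amount – 240 nM purified chicken nucleosomes (480 nM peptide binding sites), final · Also added – 50 nM FITC-LANA1-23 probe · Medium – TEN-BT buffer, pH 7.5 · Incubation – compound with peptide–nucleosome mix 10–45 min at room temperature · Detection – fluorescence polarization, ex 480 nm, em 535 nm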
A number is an active result; – = inactive; · = not tested or not shown.

SMILES	BasE inh	LANA-nucl inh
CC(C)CCNC(=O)C1CCCN(S(=O)(=O)N2CCC3(CC2)OCCO3)C1 (stereo not drawn)	–	-2.2
CCOC(=O)Cn1c2[n+](c3ccccc31)CC(O)CS2 (stereo not drawn)	–	–
O=C1CSCC(=O)N1c1ccc(Cl)cc1	–	–
CC1S/C(=N\N=C2CCC(C(C)(C)C)CC2)NC1=O (stereo not drawn)	–	–
CC(C)n1ncc2c(C(=O)OCc3ccc(C#N)cc3)cc(-c3ccccc3)nc21	–	·
c1ccc(-c2nnc(OCC3CCCO3)c3ccccc23)cc1 (stereo not drawn)	28	·
CCOC(=O)N1CCN(S(=O)(=O)N2CCCC(C(=O)NCCC(C)C)C2)CC1 (stereo not drawn)	–	–
Cc1ccc(C)c(OCCn2cc(/C=C3\C(=N)N4N=C(S(C)(=O)=O)SC4=NC3=O)c3ccccc32)c1	–	–
O=C(CN1CCN(C2c3ccccc3-c3ccccc32)CC1)c1ccc2c(c1)OCO2	–	–
COc1ccc(OCCn2cnc3ccccc32)cc1	25.9	–
Cn1cnnc1SCc1ccc(C(=O)N/N=C2\CCCc3ccccc32)cc1	–	·
CCN1CC=C2C(C#N)=C(N)C(C#N)(C#N)C(c3ccc(OC)c4ccccc34)C2C1 (stereo not drawn)	–	–
Cc1cc(C(=O)O)ccc1-n1c(C)ccc1C	–	–
COc1cccc(C(=O)NCCc2cc3ccc(OC)cc3[nH]c2=O)c1	–	–
COc1ccccc1/C=C/C(=O)Nc1ccccn1	–	–
CCCCN(C)S(=O)(=O)c1ccc(-c2ccc(=O)[nH]n2)o1	–	·
COc1ccc(Nc2ssc(=O)c2Cl)cc1OC	–	·
CCOc1ccc(C(=O)Nc2nc3cc4c(cc3s2)OCO4)cc1	–	-2.2
O=C(/C=C/c1ccccc1)Nc1cccnc1	36.0	·
CCn1c(O)c(C=Nc2cccc(O)c2)sc1=S	–	-2.41
O=C(O)CC1S/C(=N/N=C/c2ccccc2)NC1=O (stereo not drawn)	–	–
O=C(CSc1ccccn1)Nc1ncccn1	–	–
CCS(=O)(=O)c1ccc(O)c(NC(=O)COc2ccc(Cl)c(C)c2)c1	–	–
Cc1nn(C)c2c(=O)c(=O)c2n(C)[nH]1	–	-3.57
Cc1cccc(C)c1NC(=O)CN(C)C(C)C(=O)N1c2ccccc2CC1C (stereo not drawn)	–	·
SMILES	BasE inh	LANA-nucl inh
CCCCN=C1SCC(c2c[nH]c3ccccc23)=NN1C	–	·
COC(=O)C1=CNC=C(C(=O)OC)C1c1ccccc1C	29	–
NC(=O)Cn1c2[n+](c3ccccc31)CC(O)CS2 (stereo not drawn)	–	-2.37
CC(=O)N(C(C)=O)N1C(=O)c2cccc3c(N4CCOCC4)ccc(c23)C1=O	–	·
CCNCc1cccs1	–	·
CC1=CC(=O)C=C(C)C1=NS(=O)(=O)c1ccccc1	25.8	·
C=CCc1ccc(OCCOCCN2CCN(C)CC2)c(OC)c1	–	·
C/C(N)=C(/C#N)C(=O)Cn1nnc(-c2ccccc2)n1	–	·
O=C1/C(=C/c2ccccc2)Oc2c1ccc(O)c2CN1CCCC1	–	–
S=C(NCc1ccc2c(c1)OCO2)N(Cc1ccco1)Cc1cccs1	–	·
CCOC(=O)C1=C(N)Oc2cc(C)oc(=O)c2C1c1ccccc1F (stereo not drawn)	27.7	–
CCCCC/C=C\C/C=C\C/C=C\C/C=C\CCCC(=O)OC(CO)CO	–	-2.11
COc1ccc(CN(C)C(=O)Nc2ccccc2)cc1	–	–
COc1cccc(C(=O)Nc2nc3cc4c(cc3s2)OCO4)c1	–	–
COc1cc(NC(=O)[C@@H](NC(=O)c2cc(OC)cc(OC)c2)C(C)C)cc(OC)c1	–	·
Cc1c(CSC(=N)N)c(C)c(CSC(=N)N)c(C)c1CSC(=N)N	–	-2.9
N=C1/C(=C\c2cn(CCOc3ccccc3Cl)c3ccccc23)C(=O)N=C2SC=NN12	–	-3.43
NC(=O)c1ccsc1NC(=O)COC(=O)c1ccccc1	39.7	·
N#Cc1ccccc1CNCc1cccs1	–	-2.1
O=C(Cc1ccccc1)Nn1cnc2c(cnn2-c2ccccc2)c1=O	–	–
O=C(c1ccc2c(c1)OCO2)N1CCN(C2c3ccccc3-c3ccccc32)CC1	–	-2.33
CCc1c(CSC(=N)N)csc1C	–	–
CCN(CC)Cc1c(O)ccc2c1O/C(=C\c1ccccc1Cl)C2=O	–	-3
Nc1cc[n+](CC(O)CO)cc1 (stereo not drawn)	–	-3.07
CC1=C(C(=O)OC(C)C)C(c2ccccc2F)C(C#N)=C(N)O1 (stereo not drawn)	–	–
SMILES	BasE inh	LANA-nucl inh
CCCOc1ccc(Cn2cnc3ccccc32)cc1	–	–
CC(C(=O)Nc1ccccc1C#N)N(C)Cc1nc2ccccc2c(=O)[nH]1 (stereo not drawn)	–	·
CCC(=O)Nn1cnc2c(cnn2-c2ccccc2)c1=O	–	-2.23
CC(C)N(C(=O)CSc1nccc(=O)[nH]1)c1ccccc1	–	·
CC1(C)NC(=O)C(C#N)=C(SCc2ccccc2)S1	38	–
S=c1[nH]ncc2ccccc12	–	·
CCn1cnc2ccccc21	–	·
CC1(c2ccc(Cl)cc2)NC(=O)CS1 (stereo not drawn)	–	-2.4
NC(=O)c1ccsc1NC(=O)CSc1ccccc1	–	–
COc1ccccc1Cn1cccc1C1=NC(CC(C)C)CO1 (stereo not drawn)	–	–
O=C(/C=C/c1ccccc1)Nc1ccc(O)cc1	–	·
CCc1nn(C)c2c(=O)c(=O)c2n(C)[nH]1	–	·
Brc1ccc(OCCn2cnc3ccccc32)cc1	38.5	–
COc1ccc(S(=O)(=O)N(CCc2ccccc2)CC(=O)N2CCN(C)CC2)cc1Cl	–	–
N#Cc1c(-c2ccc(Cl)cc2)cc[nH]c1=O	·	–
CNC(=O)COC(=O)c1cccn1C	–	·
COC(=O)C1=CN(C2CCCCC2)C=C(C(=O)OC)C1c1cccc(C)c1	–	–
Cn1cnnc1Sc1ccc(Cl)cc1NC(=O)c1cc(=O)[nH]c2ccccc12	–	·
O=C(Cn1nnc(-c2ccccc2Br)n1)N(Cc1ccccc1)C1CCS(=O)(=O)C1 (stereo not drawn)	–	·
COc1ccc(-c2csc(/C(C#N)=C(\O)CSc3nnc(-c4ccccc4F)n3C3CC3)n2)cc1OC	–	·
Nc1ccc(OCC2CCCO2)cc1 (stereo not drawn)	–	–
CCCN1CC=C2C(C#N)=C(N)C(C#N)(C#N)C(c3cccc(OC)c3)C2C1 (stereo not drawn)	–	–
CC1(C)CC(=O)C(C=Nc2ccc(OC(F)(F)F)cc2)=C(O)C1	·	–
O=c1c2ccccc2ncn1CCOc1ccc(Br)cc1	–	·
CCn1c(O)c(C=Nc2ccccc2)oc1=S	–	·
O=c1cc(CN2CCCc3ccccc32)nc2sccn12	–	-7.9
CCCN1CC=C2C(C#N)=C(N)C(C#N)(C#N)C(C(C)C)C2C1 (stereo not drawn)	–	-4.01
